A short description of data set [1]: Stability in 20 mM HEPES buffer assessed as beta-lactone hydrolysis rate at pH 7.3 at 37 degC.
The species named for data set [2] is Oryctolagus cuniculus. Kind of data set: Inhibition of chymotrypsin-like activity of rabbit 20S proteasome assessed as enzyme activity recovery 12 hrs after dialysis. In outline: (§1)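 Rabbit 20S proteasome (1.4 nM final) was incubated 1 h at ambient temperature with compound or DMSO (0.1% final) in 20 mM HEPES pH 7.3, 0.5 mM EDTA, 0.05% Triton X-100, 0.035% SDS (SDS omitted for T-L). Mixtures were dialysed (MWCO 12-14000) against assay buffer at ambient temperature. Samples taken at 0, 1, 2, 5, 24 h (some also 12 h) for site activity, normalised to DMSO controls.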

Data set [3] is described as follows: Inhibition of chymotrypsin-like activity of rabbit 20S proteasome. Also on record: species or system Oryctolagus cuniculus. In outline:
(§2)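 Purified rabbit muscle 20S proteasome at 1.4 nM final. T-L used the same buffer without SDS and Boc-LRR-AMC. Serial dilutions were preincubated 5 min at 37 °C. AMC fluorescence ex 390/em 460 nm.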

Data set [4] is described as follows: Inhibition of trypsin-like activity of rabbit 20S proteasome. Also on record: species or system Oryctolagus cuniculus. In outline:
as §2

Data set [5] is described as follows: Inhibition of caspase-like activity of rabbit 20S proteasome. Also on record: species or system Oryctolagus cuniculus. In outline:
as §2

The species named for data set [6] is Oryctolagus cuniculus. The data set can be described thus: Inhibition of chymotrypsin-like activity of rabbit 20S proteasome assessed as enzyme activity recovery 24 hrs after dialysis. In outline:
as §1

The species entered for data set [7] is Homo sapiens. The data set can be described thus: Inhibition of chymotrypsin-like activity of human 20S proteasome assessed as enzyme activity recovery 12 hrs after dialysis.
Data set [8] in a line: Inhibition of caspase-like activity of yeast 20S proteasome. Set-up: species or system Saccharomyces cerevisiae. In a few lines: (§3)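 Purified yeast 20S proteasome in 75 mM Tris-HCl pH 7.8 with 0.02% SDS. Serial compound dilutions were preincubated 5 min at 37 °C, then substrate was added: Suc-LLVY-AMC at 20 µM final (CT-L), Z-LLE-AMC (C-L), or Bz-VGR-AMC with SDS omitted (T-L). Cleaved AMC read at ex 390/em 460 nm.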

For data set [9], the species on record is Homo sapiens. The data set can be described thus: Inhibition of chymotrypsin-like activity of human 20S proteasome assessed as inactivation rate by fluorimetry based kinetic assay.
Data set [10] is described as follows: Inhibition of chymotrypsin-like activity of yeast 20S proteasome. Also on record: species or system Saccharomyces cerevisiae. In outline: as §3
Data set [11] can be described thus: Inhibition of caspase-like activity of human 20S proteasome.
Data set [12] in a line: Inhibition of trypsin-like activity of human 20S proteasome.
A short description of data set [13]: Inhibition of chymotrypsin-like activity of human 20S proteasome.
For data set [14], the species on record is Homo sapiens. Kind of data set: Inhibition of trypsin-like activity of human 20S proteasome assessed as inactivation rate by fluorimetry based kinetic assay.
For data set [15], the species on record is Homo sapiens. Kind of data set: Inhibition of trypsin-like activity of human 20S proteasome assessed as enzyme activity recovery 12 hrs after dialysis.
The species entered for data set [16] is Oryctolagus cuniculus. Kind of data set: Inhibition of caspase-like activity of rabbit 20S proteasome assessed as enzyme activity recovery 24 hrs after dialysis. In outline:
as §1

Data set [17] is described as follows: Inhibition of caspase-like activity of human 20S proteasome assessed as release of free AMC substrate by fluorimetry based kinetic assay.
Data set [18] can be described thus: Inhibition of chymotrypsin-like activity of human 20S proteasome assessed as release of free AMC substrate by fluorimetry based kinetic assay.
Data set [19] is filed under the species Homo sapiens. The data set can be described thus: Inhibition of caspase-like activity of human 20S proteasome assessed as enzyme activity recovery 12 hrs after dialysis.
A short description of data set [20]: Inhibition of trypsin-like activity of yeast 20S proteasome. Also on record: species or system Saccharomyces cerevisiae. In a few lines: as §3
The nature of data set [21]: Inhibition of trypsin-like activity of human 20S proteasome assessed as release of free AMC substrate by fluorimetry based kinetic assay.
The species named for data set [22] is Oryctolagus cuniculus. Kind of data set: Inhibition of trypsin-like activity of rabbit 20S proteasome assessed as enzyme activity recovery 24 hrs after dialysis. In outline: as §1
Data set [23] is filed under the species Homo sapiens. The data set can be described thus: Inhibition of caspase-like activity of human 20S proteasome assessed as inactivation rate by fluorimetry based kinetic assay.
The species entered for data set [24] is Oryctolagus cuniculus. Kind of data set: Inhibition of caspase-like activity of rabbit 20S proteasome assessed as enzyme activity recovery 12 hrs after dialysis. In outline: as §1
The species named for data set [25] is Oryctolagus cuniculus. The data set can be described thus: Inhibition of trypsin-like activity of rabbit 20S proteasome assessed as enzyme activity recovery 12 hrs after dialysis. In outline:
as §1

The source made the active and inactive calls. The rule behind the calls is not given here.

Here are results for eleven compounds from ChEMBL document CHEMBL1142546 (J Med Chem, 2008).

By half-life is commonly meant how long it takes for the measured level to halve. What is called IC50 is the concentration that gives 50% inhibition. The low end stands for greater potency, the high end for weaker potency. Regarding `CCC[C@H]1C(=O)N[C@@]2([C@@H](O)[C@@H]3C=CCCC3)C(=O)O[C@@]12C`, the half-life in [1] is 2.85 h. The outcome in the data set filed under Oryctolagus cuniculus [2] was inactive. Moreover, the half-maximal inhibitory concentration (IC50) in data set [3] is 24 nM; in data set [4] it was 1100 nM; in [5], 1200 nM.

As to `C[C@H]1C(=O)N[C@@]2([C@@H](O)[C@@H]3C=CCCC3)C(=O)O[C@@]12C`, the half-life in data set [1] turned out to be 1.58 h. Moreover, the result in the data set listed under Oryctolagus cuniculus [2] was inactive. Moreover, the IC50 came to 7.5 nM in data set [3], 370 nM in data set [4] and 460 nM in data set [5].

Turning to `CN(C)c1cccc2c(S(=O)(=O)OCC[C@H]3C(=O)N[C@@]4([C@@H](O)[C@@H]5C=CCCC5)C(=O)O[C@@]34C)cccc12`, the half-life in data set [1] turned out to be 2.98 h. The half-inhibitory concentration (IC50) came to 3 nM in data set [3], 12 nM in [4] and 90 nM in [5].

As to `Cc1ccc(S(=O)(=O)OCC[C@H]2C(=O)N[C@@]3([C@@H](O)[C@@H]4C=CCCC4)C(=O)O[C@@]23C)cc1`, in [1], the half-life turned out to be 1.25 h. Besides, the result in the data set filed under Oryctolagus cuniculus [6] was Active. In addition, the half-maximal inhibitory concentration (IC50) in [3] stood at 2.5 nM; in data set [4], 9.9 nM; in data set [5] it was 127 nM.

As to `C[C@@]12OC(=O)[C@]1([C@@H](O)[C@@H]1C=CCCC1)NC(=O)[C@@H]2CCOS(C)(=O)=O`, in [1], the half-life was 0.983 h. The result in the data set listed under Oryctolagus cuniculus [6] was Active. For the same compound, the values for the IC50 in data set [3], in data set [4] and in [5] were 4.3 nM, 65 nM and 870 nM, respectively.

As for `C[C@@]12OC(=O)[C@]1([C@@H](O)[C@@H]1C=CCCC1)NC(=O)[C@@H]2CCBr` [BROMOSALINOSPORAMIDE], the half-life in data set [1] was 1.33 h. The IC50 amounted to 2.6 nM in [3], 14 nM in data set [4] and 290 nM in data set [5].

With `C[C@@]12OC(=O)[C@]1([C@@H](O)[C@@H]1C=CCCC1)NC(=O)[C@@H]2CCF` [FLUOROSALINOSPORAMIDE], the half-life in data set [1] amounted to 1.32 h. The outcome in the data set filed under Oryctolagus cuniculus [6] was Active. Also, 9.2 nM corresponded to half-maximal inhibition in data set [3] (IC50).

As to `C[C@@]12OC(=O)[C@]1([C@@H](O)[C@@H]1C=CCCC1)NC(=O)[C@@H]2CCI` [IODOSALINOSPORAMIDE], the half-life in [1] came to 1.53 h. In addition, the concentration for half-maximal inhibition (IC50) in data set [3] turned out to be 2.8 nM; in data set [4], 13 nM; in data set [5], 410 nM.

As usually defined, the Ki is the dissociation constant of the complex between target and ligand, obtained from inhibition or displacement. For the compound `C[C@@]12OC(=O)[C@]1([C@@H](O)[C@@H]1C=CCCC1)NC(=O)[C@@H]2CCCl` [MARIZOMIB], the result in the data set filed under Homo sapiens [7], in the data set filed under Oryctolagus cuniculus [6], in the data set listed under Homo sapiens [15], in the data set filed under Oryctolagus cuniculus [16], in the data set listed under Homo sapiens [19] and in the data set listed under Oryctolagus cuniculus [22] was Active. The IC50 was 2600 nM in [8]; 2 nM in data set [10]; 430 nM in [11]; 28 nM in data set [12]; 3.5 nM in data set [13]; 59 nM in [20]. In addition, the Activity in the data set listed under Homo sapiens [9] was 0.01 s⁻¹; in the data set filed under Homo sapiens [14], 0.003 s⁻¹; in the data set listed under Homo sapiens [23] it was greater than 0.02 s⁻¹. In [1], the half-life is 1.28 h. For the same compound, the Ki in data set [17] was greater than 1000 nM; in data set [18], 23 nM; in data set [21], 97 nM.

Turning to `CC[C@H]1C(=O)N[C@@]2([C@@H](O)[C@@H]3C=CCCC3)C(=O)O[C@@]12C` [SALINOSPORAMIDE B], the IC50 in [8] was greater than 20000 nM; in data set [10] it was 16 nM; in [4], 610 nM; in data set [20], 1040 nM. The result in the data set listed under Oryctolagus cuniculus [24], in the data set filed under Oryctolagus cuniculus [2] and in the data set listed under Oryctolagus cuniculus [25] was inactive. In [1], the half-life was 3.17 h.

For the compound `C[C@@]12OC(=O)[C@@]1([C@@H](O)[C@@H]1C=CCCC1)NC(=O)[C@@H]2CCO` [hydroxysalinosporamide A], the half-life in [1] came to 1.42 h. Moreover, the outcome in the data set filed under Oryctolagus cuniculus [2] was inactive. Moreover, the IC50 in data set [3] is 14 nM; in [4] it was 1200 nM; in [5], 1200 nM.
